≈ marks a conversion by molar mass, not a printed value. Calls of active or inactive are those of the source. The rule behind the calls is not given here.
Columns and labels:
Assay type in all cases: functional
[1] = Antioxidant activity assessed as hydrogen peroxide scavenging activity at 50 ug/ml relative to control
[2] = system: Radical scavenging activity; experiment: Antioxidant activity assessed as DPPH free radical scavenging activity at 100 ug/ml after 30 mins by spectrophotometric analysis relative to control
Procedure, shortened: (§1)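 Compounds in methanol at […] were mixed with 0.004% (w/v) methanolic DPPH. After 30 min at room temperature, absorbance was read at 517 nm against a blank. Percent inhibition was calculated from control (all reagents minus compound) and sample absorbances. Run in triplicate.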

[3] = system: Radical scavenging activity; experiment: Antioxidant activity assessed as DPPH free radical scavenging activity at 75 ug/ml after 30 mins by spectrophotometric analysis relative to control; procedure, shortened: as §1
[4] = Antioxidant activity assessed as hydrogen peroxide scavenging activity at 75 ug/ml relative to control
[5] = Antioxidant activity assessed as hydrogen peroxide scavenging activity at 100 ug/ml relative to control
[6] = Antioxidant activity assessed as nitric oxide scavenging activity at 100 ug/ml after 150 mins by Griess method relative to control
Procedure, shortened: (§2)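 NO was generated from sodium nitroprusside (10 mM) in phosphate buffer saline (0.2 M, pH 7.4). Compounds were added at […] and incubated 150 min at 25 °C. Percent scavenging was calculated from control (all reagents minus compound) and sample absorbances. Run in triplicate.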

[7] = system: Radical scavenging activity; experiment: Antioxidant activity assessed as DPPH free radical scavenging activity at 50 ug/ml after 30 mins by spectrophotometric analysis relative to control; procedure, shortened: as §1
[8] = Antioxidant activity assessed as nitric oxide scavenging activity at 50 ug/ml after 150 mins by Griess method relative to control; procedure, shortened: as §2
[9] = Antioxidant activity assessed as nitric oxide scavenging activity at 75 ug/ml after 150 mins by Griess method relative to control; procedure, shortened: as §2
[10] = system: Radical scavenging activity; experiment: Antioxidant activity assessed as DPPH free radical scavenging activity after 30 mins by spectrophotometric analysis; procedure, shortened: as §1

Row | Structure (SMILES) | IC50 [10] | Activity [1] | inhibition [2] | inhibition [3] | Activity [4] | Activity [5] | Activity [6] | inhibition [7] | Activity [8] | Activity [9]
1 | O=S(=O)(CC1=NCCO1)c1c(-c2ccc(Cl)cc2)nn(-c2ccccc2)c1-c1ccc(Cl)cc1 | Not Active | inactive | inactive | inactive | inactive | inactive | inactive | inactive | inactive | inactive
2 | COc1ccc(C2=NN(c3ccccc3)C(c3ccc(C)cc3)C2S(=O)(=O)CC2=NCCO2)cc1 (stereo not given) | 67.74 µg/mL (≈ 138 µM) | 62.5% | 73.8% | 70.2% | 64.3% | 67.7% | 70.5% | 64.4% | 59.1% | 64.9%
3 | O=S(=O)(CC1=NCCO1)c1c(-c2ccccc2)nn(-c2ccccc2)c1-c1ccccc1 | 82.48 µg/mL (≈ 186 µM) | 55.6% | 60.6% | 56.6% | 57.2% | 59.1% | 63.5% | 51.9% | 54.5% | 59%
4 | COc1ccc(-c2nn(-c3ccccc3)c(-c3ccc(C)cc3)c2S(=O)(=O)CC2=NCCO2)cc1 | 71.07 µg/mL (≈ 146 µM) | 67.6% | 70.3% | 67.6% | 68.7% | 72.5% | 68.2% | 65.5% | 61.6% | 66.6%
5 | O=S(=O)(CC1=NCCO1)c1c(-c2ccccc2)noc1-c1ccccc1 | 69.47 µg/mL (≈ 189 µM) | 57.2% | 72% | 65.8% | 58.1% | 60.1% | 62.1% | 61.6% | 56.7% | 57.3%
6 | O=S(=O)(CC1=NCCO1)C1C(c2ccccc2)=NN(c2ccccc2)C1c1ccccc1 (stereo not given) | 86.25 µg/mL (≈ 194 µM) | 44.4% | 58% | 53.4% | 45.5% | 48.1% | 57.9% | 48.2% | 46.7% | 51.4%
7 | O=S(=O)(CC1=NCCO1)C1C(c2ccc(Cl)cc2)=NOC1c1ccc(Cl)cc1 (stereo not given) | Not Active | inactive | inactive | inactive | inactive | inactive | inactive | inactive | inactive | inactive
8 | O=C1O[C@H]([C@@H](O)CO)C(O)=C1O [ASCORBIC ACID] | 59.65 µg/mL (≈ 339 µM) | 77.7% | 83.8% | 81% | 79.3% | 83.2% | 82.8% | 77.2% | 78.2% | 81.5%
9 | O=S(=O)(CC1=NCCO1)C1C(c2ccc(Cl)cc2)=NN(c2ccccc2)C1c1ccc(Cl)cc1 (stereo not given) | Not Active | inactive | inactive | inactive | inactive | inactive | inactive | inactive | inactive | inactive
10 | O=S(=O)(CC1=NCCS1)c1c(-c2ccc(Cl)cc2)nn(-c2ccccc2)c1-c1ccc(Cl)cc1 | Not Active | inactive | inactive | inactive | inactive | inactive | inactive | inactive | inactive | inactive
11 | O=S(=O)(CC1=NCCO1)c1c(-c2ccc(Cl)cc2)noc1-c1ccc(Cl)cc1 | Not Active | inactive | inactive | inactive | inactive | inactive | inactive | inactive | inactive | inactive
12 | O=S(=O)(CC1=NCCO1)C1C(c2ccccc2)=NOC1c1ccccc1 (stereo not given) | 86.31 µg/mL (≈ 233 µM) | 51.7% | 57.9% | 55.2% | 53.3% | 56.6% | 62.8% | 49.4% | 53.9% | 57.2%
13 | O=S(=O)(CC1=NCCO1)c1n[nH]cc1-c1ccc(Cl)cc1 | Not Active | inactive | inactive | inactive | inactive | inactive | inactive | inactive | inactive | inactive

Continued, in another order:

Row | IC50 [10] | Structure (SMILES) | Activity [1] | inhibition [2] | inhibition [3] | Activity [4] | Activity [5] | Activity [6] | inhibition [7] | Activity [8] | Activity [9]
14 | Not Active | O=S(=O)(CC1=NCCS1)c1n[nH]cc1-c1ccccc1 | inactive | inactive | inactive | inactive | inactive | inactive | inactive | inactive | inactive
15 | Not Active | Cc1ccc(-c2c[nH]nc2S(=O)(=O)CC2=NCCS2)cc1 | inactive | inactive | inactive | inactive | inactive | inactive | inactive | inactive | inactive
16 | 97.04 µg/mL (≈ 192 µM) | COc1ccc(C2=NN(c3ccccc3)C(c3ccc(C)cc3)C2S(=O)(=O)CC2=NCCS2)cc1 (stereo not given) | 42.6% | 51.5% | 45.8% | 43.9% | 47.9% | 50.7% | 37.5% | 39.4% | 44.9%
17 | 103.73 µg/mL (≈ 321 µM) | Cc1ccc(C2CNN=C2S(=O)(=O)CC2=NCCS2)cc1 (stereo not given) | 39.8% | 48.2% | 44% | 42.2% | 45% | 52.1% | 40.9% | 43.1% | 48.6%
18 | Not Active | COc1ccc(-c2nn(-c3ccccc3)c(-c3ccc(C)cc3)c2S(=O)(=O)CC2=NCCS2)cc1 | inactive | inactive | inactive | inactive | inactive | inactive | inactive | inactive | inactive
19 | Not Active | O=S(=O)(CC1=NCCS1)C1=NNCC1c1ccc(Cl)cc1 (stereo not given) | inactive | inactive | inactive | inactive | inactive | inactive | inactive | inactive | inactive
20 | Not Active | COc1ccc(-c2noc(-c3ccc(C)cc3)c2S(=O)(=O)CC2=NCCS2)cc1 | inactive | inactive | inactive | inactive | inactive | inactive | inactive | inactive | inactive
21 | 72.51 µg/mL (≈ 237 µM) | Cc1ccc(-c2c[nH]nc2S(=O)(=O)CC2=NCCO2)cc1 | 60.7% | 69% | 63.7% | 62% | 65.5% | 65.2% | 59.8% | 59.4% | 63.5%
22 | 100.44 µg/mL (≈ 327 µM) | Cc1ccc(C2CNN=C2S(=O)(=O)CC2=NCCO2)cc1 (stereo not given) | 41.3% | 49.8% | 43.6% | 42.1% | 46.8% | 51.4% | 38.7% | 45.9% | 49.7%
23 | 85.38 µg/mL (≈ 198 µM) | COc1ccc(C2=NOC(c3ccc(C)cc3)C2S(=O)(=O)CC2=NCCS2)cc1 (stereo not given) | 47.5% | 58.6% | 50.6% | 49.7% | 52.6% | 59.6% | 46.8% | 48.6% | 54.1%
24 | 75.16 µg/mL (≈ 181 µM) | COc1ccc(C2=NOC(c3ccc(C)cc3)C2S(=O)(=O)CC2=NCCO2)cc1 (stereo not given) | 65.9% | 66.5% | 63.3% | 66.6% | 70.9% | 71.2% | 58.1% | 61.9% | 65.9%

From ChEMBL document CHEMBL1828624, “Synthesis and antioxidant activity of oxazolyl/thiazolylsulfonylmethyl pyrazoles and isoxazoles” (Eur J Med Chem, 2011)
